These results are taken from ChEMBL document CHEMBL4680183, “1,2,3-Triazole-Chalcone hybrids: Synthesis, in vitro cytotoxic activity and mechanistic investigation of apoptosis induction in multiple myeloma RPMI-8226” (Eur J Med Chem, 2020).

Structures are written as SMILES. pIC50: −log10 of the molar value.

For experiment [1], the target named is Histone deacetylase 2 (Homo sapiens, UniProt Q92769). Description: Inhibition of HDAC2 in human RPMI-8226 cells incubated for 2 hrs by ELISA. Format: cell-based. Summed up:
(§1)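 Target levels measured by ELISA kits in RPMI-8226 cells. Cells were seeded and grown 24 h at 37 °C, then exposed 72 h to a semi-log series of concentrations. Sample was incubated 2 h at 37 °C, followed by detection reagents A and B (1 h each), TMB substrate and stop solution, with OD read at 450 nm. IC50 was taken from sigmoidal dose-response nonlinear regression of % activity.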
In general terms: ELISA stands for enzyme-linked immunosorbent assay.

Experiment [2] addresses Histone deacetylase 3 (Homo sapiens, UniProt O15379). The experiment is described as follows: Inhibition of HDAC3 in human RPMI-8226 cells incubated for 2 hrs by ELISA. The format is cell-based. The procedure, abridged: as §1
In experiment [3] the target is Vascular endothelial growth factor receptor 2 (Homo sapiens, UniProt P35968). The experiment is described as follows: Inhibition of VEGFR2 in human RPMI-8226 cells incubated for 2 hrs by ELISA. Format: cell-based.
Sequence of Vascular endothelial growth factor receptor 2 (P35968 whole entry): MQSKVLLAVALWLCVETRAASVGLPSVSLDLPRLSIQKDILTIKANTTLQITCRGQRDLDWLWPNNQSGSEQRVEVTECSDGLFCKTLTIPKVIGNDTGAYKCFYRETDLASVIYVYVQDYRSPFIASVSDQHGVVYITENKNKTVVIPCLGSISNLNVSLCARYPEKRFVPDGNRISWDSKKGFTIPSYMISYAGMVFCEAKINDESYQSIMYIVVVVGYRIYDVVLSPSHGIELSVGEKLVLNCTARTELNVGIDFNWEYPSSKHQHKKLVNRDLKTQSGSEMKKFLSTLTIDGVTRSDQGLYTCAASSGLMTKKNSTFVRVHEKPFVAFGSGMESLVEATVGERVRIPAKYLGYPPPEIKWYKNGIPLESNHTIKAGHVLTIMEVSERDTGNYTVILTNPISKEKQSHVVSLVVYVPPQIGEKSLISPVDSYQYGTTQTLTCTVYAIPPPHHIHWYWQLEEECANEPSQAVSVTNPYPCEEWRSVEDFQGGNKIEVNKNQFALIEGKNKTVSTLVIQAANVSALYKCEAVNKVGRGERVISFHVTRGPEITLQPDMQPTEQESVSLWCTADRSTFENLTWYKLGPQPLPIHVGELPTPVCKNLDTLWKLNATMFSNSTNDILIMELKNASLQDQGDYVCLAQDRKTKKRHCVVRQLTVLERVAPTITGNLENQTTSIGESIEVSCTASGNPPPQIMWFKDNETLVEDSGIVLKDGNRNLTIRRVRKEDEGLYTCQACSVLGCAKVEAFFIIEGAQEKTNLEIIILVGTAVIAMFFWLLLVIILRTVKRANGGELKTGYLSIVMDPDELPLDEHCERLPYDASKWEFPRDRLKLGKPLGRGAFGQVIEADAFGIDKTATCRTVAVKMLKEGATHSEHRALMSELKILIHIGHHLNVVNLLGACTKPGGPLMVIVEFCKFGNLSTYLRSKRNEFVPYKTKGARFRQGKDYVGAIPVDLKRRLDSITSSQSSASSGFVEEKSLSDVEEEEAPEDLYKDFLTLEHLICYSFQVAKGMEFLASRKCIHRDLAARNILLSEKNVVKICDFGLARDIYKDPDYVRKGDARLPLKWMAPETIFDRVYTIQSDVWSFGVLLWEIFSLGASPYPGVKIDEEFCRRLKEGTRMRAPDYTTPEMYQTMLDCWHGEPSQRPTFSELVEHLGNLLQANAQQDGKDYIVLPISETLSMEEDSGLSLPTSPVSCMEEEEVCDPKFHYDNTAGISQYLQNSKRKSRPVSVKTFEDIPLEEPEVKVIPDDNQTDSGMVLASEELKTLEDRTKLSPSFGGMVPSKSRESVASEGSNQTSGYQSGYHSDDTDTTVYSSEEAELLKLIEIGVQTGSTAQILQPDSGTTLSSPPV
Experiment [4] deals with T1, Histone deacetylase 8 (Homo sapiens, UniProt Q9BY41).
T1 sequence (Q9BY41 whole entry): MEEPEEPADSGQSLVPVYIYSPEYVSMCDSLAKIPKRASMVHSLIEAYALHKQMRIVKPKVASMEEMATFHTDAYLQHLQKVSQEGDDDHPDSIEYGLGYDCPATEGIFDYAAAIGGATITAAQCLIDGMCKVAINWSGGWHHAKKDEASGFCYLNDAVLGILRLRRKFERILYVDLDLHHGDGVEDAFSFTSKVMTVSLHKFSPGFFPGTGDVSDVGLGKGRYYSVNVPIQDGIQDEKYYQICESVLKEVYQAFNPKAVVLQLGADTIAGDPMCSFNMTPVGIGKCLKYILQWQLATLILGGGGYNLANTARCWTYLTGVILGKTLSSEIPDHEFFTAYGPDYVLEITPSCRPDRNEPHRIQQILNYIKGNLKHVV
Description: Inhibition of HDAC8 in human RPMI-8226 cells incubated for 2 hrs by ELISA. Format: cell-based. Summed up:
as §1

Experiment [5] concerns the target Tubulin. Description: Inhibition of Tubulin in human RPMI-8226 cells incubated for 2 hrs by ELISA. Format: cell-based. Summed up:
as §1

For experiment [6], the target named is Histone deacetylase 1 (Homo sapiens, UniProt Q13547). Description: Inhibition of HDAC1 in human RPMI-8226 cells incubated for 2 hrs by ELISA. The format is cell-based. Summed up: as §1
Sequence of Histone deacetylase 1 (Q13547 whole entry): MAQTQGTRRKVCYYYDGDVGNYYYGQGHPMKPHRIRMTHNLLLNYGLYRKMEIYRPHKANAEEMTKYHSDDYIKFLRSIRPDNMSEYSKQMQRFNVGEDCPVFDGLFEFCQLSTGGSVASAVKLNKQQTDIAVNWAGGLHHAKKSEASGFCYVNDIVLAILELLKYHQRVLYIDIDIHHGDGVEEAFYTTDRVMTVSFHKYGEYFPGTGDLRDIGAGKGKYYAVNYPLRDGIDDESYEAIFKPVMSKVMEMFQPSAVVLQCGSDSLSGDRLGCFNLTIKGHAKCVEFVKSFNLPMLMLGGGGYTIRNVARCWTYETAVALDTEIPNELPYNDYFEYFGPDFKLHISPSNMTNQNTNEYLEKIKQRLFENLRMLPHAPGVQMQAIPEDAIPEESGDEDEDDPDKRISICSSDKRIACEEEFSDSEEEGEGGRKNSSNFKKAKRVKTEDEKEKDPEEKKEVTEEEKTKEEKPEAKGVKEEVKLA
In experiment [7] the target is Epidermal growth factor receptor (Homo sapiens, UniProt P00533). The experiment is described as follows: Inhibition of EGFR in human RPMI-8226 cells incubated for 2 hrs by ELISA. Format: cell-based.
Sequence of Epidermal growth factor receptor (P00533 whole entry): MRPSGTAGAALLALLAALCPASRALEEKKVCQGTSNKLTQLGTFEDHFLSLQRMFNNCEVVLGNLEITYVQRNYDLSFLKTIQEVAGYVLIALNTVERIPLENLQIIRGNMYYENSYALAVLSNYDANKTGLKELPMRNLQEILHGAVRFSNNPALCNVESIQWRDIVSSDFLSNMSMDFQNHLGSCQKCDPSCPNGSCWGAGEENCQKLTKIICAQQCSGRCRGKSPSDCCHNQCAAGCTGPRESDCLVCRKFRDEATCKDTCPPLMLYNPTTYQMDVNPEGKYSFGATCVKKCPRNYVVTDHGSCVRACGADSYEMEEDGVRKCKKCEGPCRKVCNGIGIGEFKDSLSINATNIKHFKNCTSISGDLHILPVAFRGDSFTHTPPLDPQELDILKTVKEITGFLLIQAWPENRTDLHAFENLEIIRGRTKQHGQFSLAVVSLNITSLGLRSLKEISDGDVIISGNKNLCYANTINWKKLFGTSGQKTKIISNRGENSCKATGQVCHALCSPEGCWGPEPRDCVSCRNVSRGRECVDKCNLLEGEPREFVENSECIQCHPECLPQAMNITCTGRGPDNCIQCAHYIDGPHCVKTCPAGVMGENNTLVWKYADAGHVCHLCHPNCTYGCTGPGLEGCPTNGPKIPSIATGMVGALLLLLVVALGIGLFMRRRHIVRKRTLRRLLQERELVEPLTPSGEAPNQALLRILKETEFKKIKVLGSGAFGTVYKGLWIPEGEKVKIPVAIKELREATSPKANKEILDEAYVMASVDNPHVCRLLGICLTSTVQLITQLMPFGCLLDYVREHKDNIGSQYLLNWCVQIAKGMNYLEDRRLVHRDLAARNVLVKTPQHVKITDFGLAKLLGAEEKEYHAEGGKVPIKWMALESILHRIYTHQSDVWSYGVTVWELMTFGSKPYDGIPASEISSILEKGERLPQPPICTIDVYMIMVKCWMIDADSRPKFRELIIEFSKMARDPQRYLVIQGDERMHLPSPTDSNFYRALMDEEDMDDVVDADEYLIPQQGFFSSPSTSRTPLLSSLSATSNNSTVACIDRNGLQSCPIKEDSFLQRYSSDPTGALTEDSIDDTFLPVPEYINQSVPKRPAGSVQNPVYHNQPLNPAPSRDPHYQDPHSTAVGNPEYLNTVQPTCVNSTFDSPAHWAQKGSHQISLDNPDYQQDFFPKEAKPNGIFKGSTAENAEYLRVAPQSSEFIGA
In experiment [8] the test system is RPMI-8226. Description: Induction of ROS accumulation in human RPMI-8226 cells incubated for 2 hrs by ELISA (reference value: 26.06 +/- […]). The format is functional.
Experiment [9] concerns RPMI-8226. The experiment is described as follows: Induction of apoptosis in human RPMI-8226 cells assessed as Caspase-7 level incubated for 24 hrs by ELISA (reference value: 0.359 +/- 0.016 ng/ml). The format is functional.
Experiment [10] relates to RPMI-8226. The experiment is described as follows: Induction of apoptosis in human RPMI-8226 cells assessed as Bcl-2 level incubated for 24 hrs by ELISA (reference value: 4.857 +/- […]). Format: functional.
For experiment [11], the system named is RPMI-8226. Description: Induction of apoptosis in human RPMI-8226 cells assessed as BAX level incubated for 24 hrs by ELISA (reference value: 56 +/- […]). Format: functional.
In experiment [12] the test system is RPMI-8226. Description: Induction of apoptosis in human RPMI-8226 cells assessed as Caspase-9 level incubated for 24 hrs by ELISA (reference value: 1.63 +/- […]). Format: functional.
The subject of experiment [13] is RPMI-8226. Description: Induction of apoptosis in human RPMI-8226 cells assessed as Caspase-3 level incubated for 24 hrs by ELISA (reference value: 35.3 pg/ml). Format: functional.
Experiment [14] deals with RPMI-8226. The experiment is described as follows: Induction of apoptosis in human RPMI-8226 cells assessed as PARP-1 level incubated for 24 hrs by ELISA (reference value: 0.151 +/- […]). The format is functional.

Sequence of Histone deacetylase 2 (Q92769 whole entry): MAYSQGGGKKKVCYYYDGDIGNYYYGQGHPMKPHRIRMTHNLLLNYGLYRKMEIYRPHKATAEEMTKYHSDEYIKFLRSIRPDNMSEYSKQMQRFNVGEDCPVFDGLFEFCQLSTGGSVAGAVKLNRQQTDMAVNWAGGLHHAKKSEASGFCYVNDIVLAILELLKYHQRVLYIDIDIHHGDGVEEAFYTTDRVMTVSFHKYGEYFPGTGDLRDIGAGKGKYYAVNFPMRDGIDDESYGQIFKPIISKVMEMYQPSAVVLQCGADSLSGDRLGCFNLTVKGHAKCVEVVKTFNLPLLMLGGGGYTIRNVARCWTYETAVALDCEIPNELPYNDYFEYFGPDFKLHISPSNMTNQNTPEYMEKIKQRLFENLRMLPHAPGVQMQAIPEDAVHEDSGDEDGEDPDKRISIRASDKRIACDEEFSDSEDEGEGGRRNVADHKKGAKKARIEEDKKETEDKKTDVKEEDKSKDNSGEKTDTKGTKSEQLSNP
Sequence of Histone deacetylase 3 (O15379 whole entry): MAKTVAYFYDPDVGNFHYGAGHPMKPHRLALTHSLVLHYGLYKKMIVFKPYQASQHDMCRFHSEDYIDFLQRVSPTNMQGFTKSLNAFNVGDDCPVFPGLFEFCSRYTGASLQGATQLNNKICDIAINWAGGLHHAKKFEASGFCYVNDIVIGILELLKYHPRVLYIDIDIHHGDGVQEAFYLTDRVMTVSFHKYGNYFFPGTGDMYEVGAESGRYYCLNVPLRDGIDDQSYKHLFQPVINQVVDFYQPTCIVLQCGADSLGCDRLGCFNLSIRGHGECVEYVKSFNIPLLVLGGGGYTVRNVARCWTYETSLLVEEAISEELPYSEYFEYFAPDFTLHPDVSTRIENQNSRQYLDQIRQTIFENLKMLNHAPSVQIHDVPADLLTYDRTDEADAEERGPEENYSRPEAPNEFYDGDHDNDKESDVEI

As to `COc1ccc(/C=C/C(=O)c2nnn(-c3ccc(Cl)cc3)c2C)cc1OC`, the pIC50 was 5.54 in [1]; 5.52 in [2]; 6.41 in experiment [3]; 7.33 in experiment [4]; 8.01 in experiment [5]; 5.82 in experiment [6]. This molecule had a pIC50 in [7] of 7.44.

Consider `CC(C)C[C@H](NC(=O)[C@H](Cc1ccccc1)NC(=O)c1cnccn1)B(O)O` [BORTEZOMIB], for which the pIC50 in [1] was 6.10; in experiment [2], 5.93; in experiment [4], 7.14; in [6], 6.21.

In [8], `COc1cc2ncnc(Nc3ccc(F)c(Cl)c3)c2cc1OCCCN1CCOCC1` [GEFITINIB] displayed an Activity of 80.92 pg/mL.

For the molecule `CN[C@@H]1C[C@H]2O[C@@](C)([C@@H]1OC)n1c3ccccc3c3c4c(c5c6ccccc6n2c5c31)C(=O)NC4` [STAUROSPORINE], the Activity in experiment [9] came out at 1.508 ng/mL; in experiment [10], 0.4081 ng/mL; in [11], 336.16 pg/mL; in experiment [12], 24.97 ng/mL; in experiment [13] it was 449.8 pg/mL; in experiment [14], 0.245 ng/mL.

A word on the pIC50: it is the negative decadic logarithm of the IC50, by convention in mol/L.
